Values after ≈ are worked out from the molar mass of the structure shown.

Common to all, as to format: functional
Test [1] deals with Helicobacter pylori. The test is described as follows: Anti-bacterial activity against Helicobacter pylori Clinical isolate F4 measured after 72 hrs incubation by modified broth dilution method.
For test [2], the system named is Helicobacter pylori. The test is described as follows: Anti-bacterial activity against Helicobacter pylori Clinical isolate 23 measured after 72 hrs incubation by modified broth dilution method. On the technique in general: In broth dilution the organism is exposed to a series of concentrations in liquid medium.
Test [3] has as its system Helicobacter pylori. The test is described as follows: Bactericidal activity against Helicobacter pylori Clinical isolate 23 measured after 72 hrs of incubation under microaerophilic conditions by modified broth dilution method. Particulars: read-out: MBC99.9. In a few lines: (§1)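 H. pylori (NCTC 11637, F1, 23, F4). Wells with no visible growth in the MIC assay spotted (10 μL) onto Skirrow agar. Plates incubated 72 h at 37 °C, microaerophilic, 100% humidity. MBC = concentration killing 99.9% of the initial inoculum. Triplicate, on at least three different days.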

Test [4] relates to Helicobacter pylori. The test is described as follows: Bactericidal against Helicobacter pylori measured after 72 hrs of incubation under microaerophilic conditions by modified broth dilution method. In a few lines:
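Wells with no visible growth in the MIC assay spotted (10 μL) onto Skirrow agar. Plates incubated 72 h at 37 °C, microaerophilic, 100% humidity. Triplicate, on at least three different days.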

Test [5] relates to Helicobacter pylori. The test is described as follows: Anti-bacterial activity against Helicobacter pylori measured after 72 hrs incubation by modified broth dilution method.
The test system of test [6] is Helicobacter pylori. The test is described as follows: Anti-bacterial activity against Helicobacter pylori Clinical isolate F1 measured after 72 hrs incubation by modified broth dilution method.
Test [7] has as its system Helicobacter pylori. The test is described as follows: Bactericidal against Helicobacter pylori Clinical isolate F4 measured after 72 hrs of incubation under microaerophilic conditions by modified broth dilution method. To be noted: read-out: MBC99.9. In a few lines: as §1
Test [8] concerns Helicobacter pylori. The test is described as follows: Bactericidal activity against Helicobacter pylori NCTC 11637 measured after 72 hrs of incubation under microaerophilic conditions by modified broth dilution method. Particulars: read-out: MBC99.9. In a few lines:
as §1

In test [9] the test system is Helicobacter pylori. The test is described as follows: Bactericidal activity against Helicobacter pylori Clinical isolate F1 measured after 72 hrs of incubation under microaerophilic conditions by modified broth dilution method. Particulars: read-out: MBC99.9. In a few lines:
as §1

The subject of test [10] is Helicobacter pylori. The test is described as follows: Anti-bacterial activity against Helicobacter pylori NCTC 11637 measured after 72 hrs incubation by modified broth dilution method.

`Cc1ccccc1/N=N/c1cc(C(C)C)c(O)c(/N=N/c2ccccc2C)c1C`: the minimal inhibitory concentration (MIC) (in general, the lowest concentration that inhibits growth of the organism) in [1] was 128 µg/mL (≈ 331 µM); in test [2] it was 128 µg/mL (≈ 331 µM); in test [6] it was 128 µg/mL (≈ 331 µM); in [10], greater than 128 µg/mL. Besides, the MBC in [3], in test [7], in test [8] and in test [9] was greater than 128 µg/mL throughout. In [4], this compound gave an MBC90 greater than 128 µg/mL. Moreover, the MIC50 (usually the lowest concentration that inhibits either 50% of growth or 50% of the strains tested, depending on the study) in [5] is 128 µg/mL (≈ 331 µM). In test [5], the MIC90 (commonly the lowest concentration that inhibits either 90% of growth or 90% of the strains tested, depending on the study) is greater than 128 µg/mL.

`C=CCc1cc(/N=N/c2cccc3ccccc23)c(O)c(OC)c1`: the MIC in test [1] is greater than 128 µg/mL; in test [2], greater than 128 µg/mL; in test [6], greater than 128 µg/mL; in [10] it was 128 µg/mL (≈ 402 µM). Also, the MBC in test [3] is greater than 128 µg/mL; in test [7], greater than 128 µg/mL; in [8] it was 128 µg/mL (≈ 402 µM); in test [9], greater than 128 µg/mL. The compound also gave an MBC90 in [4] greater than 128 µg/mL. Moreover, the MIC50 in test [5] is greater than 128 µg/mL. In test [5], this compound returned an MIC90 greater than 128 µg/mL.

As for `COc1ccc(/N=N/c2cc(C(C)C)c(OC(=S)N(C)C)cc2C)cc1`, the minimum inhibitory concentration (MIC) in test [1] was 128 µg/mL (≈ 345 µM); in test [2], 128 µg/mL (≈ 345 µM); in test [6], 128 µg/mL (≈ 345 µM); in test [10] it was greater than 128 µg/mL. For the same compound, the MBC was 128 µg/mL (≈ 345 µM) in test [3], 128 µg/mL (≈ 345 µM) in test [7], greater than 128 µg/mL in test [8] and greater than 128 µg/mL in test [9]. This compound also registered an MBC90 in [4] greater than 128 µg/mL. The MIC50 in test [5] was 128 µg/mL (≈ 345 µM). In test [5], the MIC90 was greater than 128 µg/mL.

`COc1cc(C=O)cc(/N=N/c2ccc(C#N)cc2)c1O`: the MIC in [1] worked out at 8 µg/mL (≈ 28.4 µM); in test [2], 8 µg/mL (≈ 28.4 µM); in test [6] it was 4 µg/mL (≈ 14.2 µM); in test [10], 8 µg/mL (≈ 28.4 µM). For the same compound, the MBC is 8 µg/mL (≈ 28.4 µM) in test [3], 8 µg/mL (≈ 28.4 µM) in test [7], 16 µg/mL (≈ 56.9 µM) in test [8] and 4 µg/mL (≈ 14.2 µM) in [9]. Moreover, in test [4], the MBC90 stood at 16 µg/mL (≈ 56.9 µM). For the same compound, the MIC50 in [5] was 8 µg/mL (≈ 28.4 µM). The compound further gave an MIC90 in [5] of 8 µg/mL (≈ 28.4 µM).

Consider `COc1cc(C=O)ccc1O` [VANILLIN], for which the MIC in test [1] is 128 µg/mL (≈ 841 µM); in test [2], greater than 128 µg/mL; in [6], greater than 128 µg/mL; in test [10] it was greater than 128 µg/mL. The MBC in [3] was greater than 128 µg/mL; in test [4] (Helicobacter pylori, read-out: MBC99.9), greater than 128 µg/mL; in test [7], 128 µg/mL (≈ 841 µM); in [8], greater than 128 µg/mL; in test [9], greater than 128 µg/mL. In test [5], this compound had an MIC50 greater than 128 µg/mL. Moreover, the MIC90 in [5] was greater than 128 µg/mL.

Turning to `C=CCc1cc(/N=N/c2ccc3c(c2)OCO3)c(O)c(OC)c1`, the MIC in test [1] is greater than 128 µg/mL; in test [2] it was greater than 128 µg/mL; in [6] it was greater than 128 µg/mL; in test [10], 128 µg/mL (≈ 410 µM). Moreover, the MBC in [3] was greater than 128 µg/mL; in test [7] it was greater than 128 µg/mL; in [8], 128 µg/mL (≈ 410 µM); in test [9], greater than 128 µg/mL. This compound also displayed an MBC90 in [4] greater than 128 µg/mL. In addition, the MIC50 in [5] was greater than 128 µg/mL. In test [5], this compound yielded an MIC90 greater than 128 µg/mL.

Turning to `COc1ccc(/N=N/c2cc(C(C)C)c(O)c(/N=N/c3ccc(OC)cc3)c2C)cc1`, the MIC in [1] was 128 µg/mL (≈ 306 µM); in test [2], 128 µg/mL (≈ 306 µM); in [6], 128 µg/mL (≈ 306 µM); in test [10] it was greater than 128 µg/mL. Moreover, the MBC in test [3], in test [7], in [8] and in test [9] was greater than 128 µg/mL each time. Besides, the MBC90 in test [4] is greater than 128 µg/mL. In test [5], this compound had an MIC50 of 128 µg/mL (≈ 306 µM). Further, the MIC90 in test [5] was greater than 128 µg/mL.

Take `COc1ccc(/N=N/c2cc(C)c(O)c(/N=N/c3ccc(OC)cc3)c2C(C)C)cc1`: the MIC in test [1], in test [2], in test [6] and in [10] was greater than 128 µg/mL each time. In addition, the MBC in test [3], in test [7], in test [8] and in test [9] was greater than 128 µg/mL throughout. In test [4], this compound gave an MBC90 greater than 128 µg/mL. The compound further returned an MIC50 in test [5] greater than 128 µg/mL. Further, the MIC90 in [5] was greater than 128 µg/mL.

Consider `Cc1cc(OC(=O)N(C)C)c(C(C)C)cc1/N=N/c1ccc([N+](=O)[O-])cc1`, for which the MIC in [1] is 128 µg/mL (≈ 346 µM); in test [2], greater than 128 µg/mL; in [6], 128 µg/mL (≈ 346 µM); in test [10], greater than 128 µg/mL. Further, the MBC in test [3], in [7], in [8] and in test [9] was 128 µg/mL (≈ 346 µM) in each case. In test [4], this compound registered an MBC90 of 128 µg/mL (≈ 346 µM). The MIC50 in test [5] is greater than 128 µg/mL. In addition, the MIC90 in test [5] is greater than 128 µg/mL.

Source of the values: ChEMBL document CHEMBL6109036, “Azo derivatives of monoterpenes as anti-Helicobacter pylori agents: from synthesis to structure-based target investigation” (RSC Med Chem, 2025).
